Measurements taken from ChEMBL document CHEMBL4689842, “EUbOPEN Chemogenomics Library wave 1” (2021).

System: U2OS
Assay: Multiplex assay against U2OS
Type: toxicity, cell-based
Conditions: human
Method in brief: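 With compound added, live cells were imaged on a CQ1 microscope at 37°C and 5% CO2; staining with Hoechst33342, BioTracker Green Microtubule Cytoskeleton Dye, MitoTracker Red and Annexin V Alexa Fluor 680 had been done at seeding. The CellPathfinder machine-learning gating scheme split cells into Hoechst high-intensity objects or normal cells, normal cells into healthy, pyknosed or fragmented nuclei, and pyknosed cells into mitotic or apoptotic. The tubulin, mitochondrial-mass and membrane-permeability phenotypes are per cents of healthy-nucleus cells.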

[1] = 12 h, 1 µM, compound concentration 1 uM, replicate 1
[2] = 12 h, 1 µM, compound concentration 1 uM, replicate 2
[3] = 12 h, 10 µM, compound concentration 10 uM, replicate 1
[4] = 12 h, 10 µM, compound concentration 10 uM, replicate 2
[5] = 24 h, 1 µM, compound concentration 1 uM, replicate 1
[6] = 24 h, 1 µM, compound concentration 1 uM, replicate 2
[7] = 24 h, 10 µM, compound concentration 10 uM, replicate 1
[8] = 24 h, 10 µM, compound concentration 10 uM, replicate 2
[9] = 48 h, 1 µM, compound concentration 1 uM, replicate 1
[10] = 48 h, 1 µM, compound concentration 1 uM, replicate 2
[11] = 48 h, 10 µM, compound concentration 10 uM, replicate 1
[12] = 48 h, 10 µM, compound concentration 10 uM, replicate 2

## O=C(Nc1ccc(-n2nc(-c3cccnc3)cc2C(F)(F)F)cn1)c1ccc(-c2ccccc2)c(F)c1 [BI 2049]
[1]
  Population Apoptotic (%): 63%
  Population Fragmented Nuclei (%): 12%
  Population Healthy Nuclei (%): 74%
  Population Hoechst High Intensity Objects (%): 12%
  Population Membrane Permeable-Phenotype (%): 6%
  Population Mitochondria Different-Phenotype (%): 10%
  Population Mitotic Cells (%): 36%
  Population Normal (%): 87%
  Population Pyknosed Nuclei (%): 12%
  Population Tubulin-Different-Phenotype (%): 12%
  Total Cell Count: 99
[2]
  Population Apoptotic (%): 50%
  Population Fragmented Nuclei (%): 4%
  Population Healthy Nuclei (%): 85%
  Population Hoechst High Intensity Objects (%): 8%
  Population Membrane Permeable-Phenotype (%): 3%
  Population Mitochondria Different-Phenotype (%): 7%
  Population Mitotic Cells (%): 50%
  Population Normal (%): 91%
  Population Pyknosed Nuclei (%): 9%
  Population Tubulin-Different-Phenotype (%): 44%
  Total Cell Count: 69
[3]
  Population Apoptotic (%): 30%
  Population Fragmented Nuclei (%): 13%
  Population Healthy Nuclei (%): 69%
  Population Hoechst High Intensity Objects (%): 9%
  Population Membrane Permeable-Phenotype (%): 6%
  Population Mitochondria Different-Phenotype (%): 24%
  Population Mitotic Cells (%): 70%
  Population Normal (%): 90%
  Population Pyknosed Nuclei (%): 17%
  Population Tubulin-Different-Phenotype (%): 35%
  Total Cell Count: 129
[4]
  Population Apoptotic (%): 0%
  Population Fragmented Nuclei (%): 18%
  Population Healthy Nuclei (%): 81%
  Population Hoechst High Intensity Objects (%): 6%
  Population Membrane Permeable-Phenotype (%): 4%
  Population Mitochondria Different-Phenotype (%): 12%
  Population Mitotic Cells (%): 0%
  Population Normal (%): 93%
  Population Pyknosed Nuclei (%): 0%
  Population Tubulin-Different-Phenotype (%): 8%
  Total Cell Count: 65
[5]
  Population Apoptotic (%): 60%
  Population Fragmented Nuclei (%): 8%
  Population Healthy Nuclei (%): 79%
  Population Hoechst High Intensity Objects (%): 5%
  Population Membrane Permeable-Phenotype (%): 3%
  Population Mitochondria Different-Phenotype (%): 6%
  Population Mitotic Cells (%): 40%
  Population Normal (%): 94%
  Population Pyknosed Nuclei (%): 11%
  Population Tubulin-Different-Phenotype (%): 13%
  Total Cell Count: 136
[6]
  Population Apoptotic (%): 25%
  Population Fragmented Nuclei (%): 7%
  Population Healthy Nuclei (%): 83%
  Population Hoechst High Intensity Objects (%): 7%
  Population Membrane Permeable-Phenotype (%): 4%
  Population Mitochondria Different-Phenotype (%): 9%
  Population Mitotic Cells (%): 75%
  Population Normal (%): 92%
  Population Pyknosed Nuclei (%): 8%
  Population Tubulin-Different-Phenotype (%): 37%
  Total Cell Count: 96
[7]
  Population Apoptotic (%): 34%
  Population Fragmented Nuclei (%): 10%
  Population Healthy Nuclei (%): 71%
  Population Hoechst High Intensity Objects (%): 5%
  Population Membrane Permeable-Phenotype (%): 6%
  Population Mitochondria Different-Phenotype (%): 21%
  Population Mitotic Cells (%): 65%
  Population Normal (%): 94%
  Population Pyknosed Nuclei (%): 18%
  Population Tubulin-Different-Phenotype (%): 19%
  Total Cell Count: 135
[8]
  Population Apoptotic (%): 0%
  Population Fragmented Nuclei (%): 11%
  Population Healthy Nuclei (%): 84%
  Population Hoechst High Intensity Objects (%): 3%
  Population Membrane Permeable-Phenotype (%): 4%
  Population Mitochondria Different-Phenotype (%): 13%
  Population Mitotic Cells (%): 100%
  Population Normal (%): 96%
  Population Pyknosed Nuclei (%): 3%
  Population Tubulin-Different-Phenotype (%): 10%
  Total Cell Count: 82
[9]
  Population Apoptotic (%): 33%
  Population Fragmented Nuclei (%): 9%
  Population Healthy Nuclei (%): 82%
  Population Hoechst High Intensity Objects (%): 5%
  Population Mitochondria Different-Phenotype (%): 12%
  Population Mitotic Cells (%): 66%
  Population Normal (%): 94%
  Population Pyknosed Nuclei (%): 7%
  Population Tubulin-Different-Phenotype (%): 10%
  Total Cell Count: 200
[10]
  Population Apoptotic (%): 22%
  Population Fragmented Nuclei (%): 2%
  Population Healthy Nuclei (%): 91%
  Population Hoechst High Intensity Objects (%): 3%
  Population Membrane Permeable-Phenotype (%): 1%
  Population Mitochondria Different-Phenotype (%): 10%
  Population Mitotic Cells (%): 77%
  Population Normal (%): 96%
  Population Pyknosed Nuclei (%): 6%
  Population Tubulin-Different-Phenotype (%): 41%
  Total Cell Count: 146
[11]
  Population Apoptotic (%): 63%
  Population Fragmented Nuclei (%): 8%
  Population Healthy Nuclei (%): 74%
  Population Hoechst High Intensity Objects (%): 3%
  Population Membrane Permeable-Phenotype (%): 7%
  Population Mitochondria Different-Phenotype (%): 13%
  Population Mitotic Cells (%): 36%
  Population Normal (%): 96%
  Population Pyknosed Nuclei (%): 17%
  Population Tubulin-Different-Phenotype (%): 11%
  Total Cell Count: 181
[12]
  Population Apoptotic (%): 11%
  Population Fragmented Nuclei (%): 7%
  Population Healthy Nuclei (%): 85%
  Population Hoechst High Intensity Objects (%): 2%
  Population Membrane Permeable-Phenotype (%): 3%
  Population Mitochondria Different-Phenotype (%): 11%
  Population Mitotic Cells (%): 88%
  Population Normal (%): 97%
  Population Pyknosed Nuclei (%): 7%
  Population Tubulin-Different-Phenotype (%): 6%
  Total Cell Count: 128
